ChEMBL document CHEMBL3603784, “Novel hybrids of 3-n-butylphthalide and edaravone: Design, synthesis and evaluations as potential anti-ischemic stroke agents” (2015)
Calls of active or inactive are those of the source. The calls are words filed in the database; no cut-off is given here.

system: PC-12; assay: Antioxidant activity in rat PC12 cells assessed as reduction of NADH-mediated superoxide anion radical formation at 10 uM preincubated for 1 hr followed by NADH addition by NBT assay in presence of edaravone; assay type: functional; conditions: not given
Method in brief: (§1)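 PC12 cells were cultured as for the other PC12 assays and pretreated in triplicate for 1 h. Each tube then received DMSO, 468 µM NADH and 300 µM NBT. Superoxide activity was read by NBT assay, with DMSO used to fully dissolve the formazan.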

Compound	Activity [U/L]
CCCCC1OC(=O)c2ccccc21 (racemic) [RAC-3-N-BUTYLPHTHALIDE]	140.787

system: not listed separately; assay: Antiplatelet activity in rabbit platelet rich plasma assessed as inhibition of arachidonic acid-induced platelet aggregation at 0.1 mM preincubated for 5 mins followed by arachidonic acid addition measured after 5 mins by Born's turbidimetric method in presence of NBP relative to control; assay type: functional; conditions: Oryctolagus cuniculus
Method in brief: (§2)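 Rabbit PRP was taken from centrifugation supernatant, and PPP was obtained at 3000 rpm for 10 min. PRP was pretreated in duplicate with test agent or vehicle for 5 min at 37 °C, then given ADP (10 µM) or AA (1 mM). Aggregation was followed turbidimetrically by optical density. Results are % inhibition versus vehicle-treated, inducer-exposed samples, n = 6, mean ± SD.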

Compound	inhibition at 100 µM [%]
CC1=NN(c2ccccc2)C(=O)C1 [EDARAVONE]	42.5

system: PC-12; assay: Antioxidant activity in rat PC12 cells assessed as reduction of H2O2/Fe2+-mediated hydroxyl radical formation at 10 uM preincubated for 1 hr followed by H2O2/Fe2+ addition by Griess assay in presence of NBP; assay type: functional; conditions: not given
Method in brief: (§3)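 PC12 cells grown in DMEM with 10% heat-inactivated horse serum, 5% FBS, 1.0 mM sodium pyruvate, penicillin/streptomycin, 37 °C, 5% CO2. Cells pretreated in triplicate for 1 h, then exposed to 1 mM H2O2/20 µM Fe2+ (pH 7.4). After a medium change, cells were collected in 0.5 mL phosphate buffer (pH 7.4). Hydroxyl radical activity was read by Griess assay.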

Compound	Activity [U/ml]
CC1=NN(c2ccccc2)C(=O)C1 [EDARAVONE]	36.8347

system: not listed separately; assay: Antiplatelet activity in rabbit platelet rich plasma assessed as inhibition of ADP-induced platelet aggregation at 0.1 mM preincubated for 5 mins followed by ADP addition measured after 5 mins by Born's turbidimetric method in presence of NBP relative to control; assay type: functional; conditions: Oryctolagus cuniculus; method in brief: as §2

Compound	inhibition at 100 µM [%]
CC1=NN(c2ccccc2)C(=O)C1 [EDARAVONE]	28.1

system: not listed separately; assay: Antiplatelet activity in rabbit platelet rich plasma assessed as inhibition of ADP-induced platelet aggregation at 0.1 mM preincubated for 5 mins followed by ADP addition measured after 5 mins by Born's turbidimetric method relative to control; assay type: functional; conditions: Oryctolagus cuniculus; method in brief: as §2

Compound	inhibition at 100 µM [%]
CCCCC(OC(C)=O)c1ccccc1C(=O)Oc1cc(C)nn1-c1ccc(F)cc1 (centres undefined)	31.8
CC1=NN(c2ccc(F)cc2)C(=O)C1	13.5
CCCCC(OC(C)=O)c1ccccc1C(=O)Oc1cc(C)nn1-c1ccc([N+](=O)[O-])cc1 (centres undefined)	33.9
CCCCC(OC(C)=O)c1ccccc1C(=O)Oc1cc(C)nn1-c1cccc(Cl)c1 (centres undefined)	35.2
CCCCC(OC(C)=O)c1ccccc1C(=O)Oc1cc(C)nn1-c1ccc(Cl)cc1 (centres undefined)	29.3
CCCCC1OC(=O)c2ccccc21 (racemic) [RAC-3-N-BUTYLPHTHALIDE]	22.9
CCCCC(OC(C)=O)c1ccccc1C(=O)O (centres undefined)	17.7
CCCCC(OC(C)=O)c1ccccc1C(=O)Oc1cc(C(F)(F)F)nn1-c1ccc([N+](=O)[O-])cc1 (centres undefined)	15.4
CC1=NN(c2ccccc2)C(=O)C1 [EDARAVONE]	24.8
CCCCC(OC(C)=O)c1ccccc1C(=O)Oc1cc(C(F)(F)F)nn1-c1ccc(C)cc1 (centres undefined)	25.5
CCCCC(OC(C)=O)c1ccccc1C(=O)Oc1cc(C)nn1-c1ccc(C)cc1 (centres undefined)	21.3
CCCCC(OC(C)=O)c1ccccc1C(=O)Oc1cc(C)nn1-c1ccccc1 (centres undefined)	23
CCCCC(OC(C)=O)c1ccccc1C(=O)Oc1cc(C(F)(F)F)nn1-c1cccc(Cl)c1 (centres undefined)	31.2
CCCCC(OC(C)=O)c1ccccc1C(=O)Oc1cc(C(F)(F)F)nn1-c1ccc(F)cc1 (centres undefined)	13.6
CCCCC(OC(C)=O)c1ccccc1C(=O)Oc1cc(C(F)(F)F)nn1-c1ccc(Cl)cc1 (centres undefined)	23.2
CCCCC(OC(C)=O)c1ccccc1C(=O)Oc1cc(C)nn1-c1ccc(OC)cc1 (centres undefined)	30.2
CCCCC(OC(C)=O)c1ccccc1C(=O)Oc1cc(C(F)(F)F)nn1-c1ccc(OC)cc1 (centres undefined)	19.9
CCCCC(OC(C)=O)c1ccccc1C(=O)Oc1cc(C(F)(F)F)nn1-c1ccccc1 (centres undefined)	26.9
Clc1ccccc1CN1CCc2sccc2C1 [TICLOPIDINE]	11.5

system: not listed separately; assay: Antiplatelet activity in rabbit platelet rich plasma assessed as inhibition of arachidonic acid-induced platelet aggregation at 0.1 mM preincubated for 5 mins followed by arachidonic acid addition measured after 5 mins by Born's turbidimetric method in presence of edaravone relative to control; assay type: functional; conditions: Oryctolagus cuniculus; method in brief: as §2

Compound	inhibition at 100 µM [%]
CCCCC1OC(=O)c2ccccc21 (racemic) [RAC-3-N-BUTYLPHTHALIDE]	42.5

system: PC-12; assay: Antioxidant activity in rat PC12 cells assessed as reduction of NADH-mediated superoxide anion radical formation at 10 uM preincubated for 1 hr followed by NADH addition by NBT assay in presence of NBP; assay type: functional; conditions: not given; method in brief: as §1

Compound	Activity [U/L]
CC1=NN(c2ccccc2)C(=O)C1 [EDARAVONE]	140.787

system: PC-12; assay: Antioxidant activity in rat PC12 cells assessed as reduction of H2O2/Fe2+-mediated hydroxyl radical formation at 10 uM preincubated for 1 hr followed by H2O2/Fe2+ addition by Griess assay in presence of edaravone; assay type: functional; conditions: not given; method in brief: as §3

Compound	Activity [U/ml]
CCCCC1OC(=O)c2ccccc21 (racemic) [RAC-3-N-BUTYLPHTHALIDE]	36.8347

system: not listed separately; assay: Neuroprotective activity against H2O2-induce cell damage in rat PC12 cells assessed as cell viability at 10 uM preincubated for 1 hr followed by H2O2 induction measured after 3 hrs by MTT assay in presence of NBP (reference value: 50.85%); assay type: functional; conditions: PC-12, read-out: Activity

Compound	viability at 10 µM [%]
CC1=NN(c2ccccc2)C(=O)C1 [EDARAVONE]	76.6

system: not listed separately; assay: Antiplatelet activity in rabbit platelet rich plasma assessed as inhibition of ADP-induced platelet aggregation at 0.1 mM preincubated for 5 mins followed by ADP addition measured after 5 mins by Born's turbidimetric method in presence of edaravone relative to control; assay type: functional; conditions: Oryctolagus cuniculus; method in brief: as §2

Compound	inhibition at 100 µM [%]
CCCCC1OC(=O)c2ccccc21 (racemic) [RAC-3-N-BUTYLPHTHALIDE]	28.1

system: not listed separately; assay: Antiplatelet activity in rabbit platelet rich plasma assessed as inhibition of arachidonic acid-induced platelet aggregation at 0.1 mM preincubated for 5 mins followed by arachidonic acid addition measured after 5 mins by Born's turbidimetric method relative to control; assay type: functional; conditions: Oryctolagus cuniculus; method in brief: as §2

Compound	inhibition at 100 µM [%]
CCCCC(OC(C)=O)c1ccccc1C(=O)Oc1cc(C)nn1-c1ccc(F)cc1 (centres undefined)	59.9
CC1=NN(c2ccc(F)cc2)C(=O)C1	24.3
CCCCC(OC(C)=O)c1ccccc1C(=O)Oc1cc(C)nn1-c1ccc([N+](=O)[O-])cc1 (centres undefined)	39.6
CCCCC(OC(C)=O)c1ccccc1C(=O)Oc1cc(C)nn1-c1cccc(Cl)c1 (centres undefined)	46.1
CCCCC(OC(C)=O)c1ccccc1C(=O)Oc1cc(C)nn1-c1ccc(Cl)cc1 (centres undefined)	40.3
CCCCC1OC(=O)c2ccccc21 (racemic) [RAC-3-N-BUTYLPHTHALIDE]	14.1
CCCCC(OC(C)=O)c1ccccc1C(=O)O (centres undefined)	27.7
CCCCC(OC(C)=O)c1ccccc1C(=O)Oc1cc(C(F)(F)F)nn1-c1ccc([N+](=O)[O-])cc1 (centres undefined)	21.3
CC1=NN(c2ccccc2)C(=O)C1 [EDARAVONE]	25.5
CCCCC(OC(C)=O)c1ccccc1C(=O)Oc1cc(C(F)(F)F)nn1-c1ccc(C)cc1 (centres undefined)	40.7
CCCCC(OC(C)=O)c1ccccc1C(=O)Oc1cc(C)nn1-c1ccc(C)cc1 (centres undefined)	20.5
CCCCC(OC(C)=O)c1ccccc1C(=O)Oc1cc(C)nn1-c1ccccc1 (centres undefined)	15.4
CCCCC(OC(C)=O)c1ccccc1C(=O)Oc1cc(C(F)(F)F)nn1-c1cccc(Cl)c1 (centres undefined)	21.2
CCCCC(OC(C)=O)c1ccccc1C(=O)Oc1cc(C(F)(F)F)nn1-c1ccc(F)cc1 (centres undefined)	27.5
CCCCC(OC(C)=O)c1ccccc1C(=O)Oc1cc(C(F)(F)F)nn1-c1ccc(Cl)cc1 (centres undefined)	26.6
CCCCC(OC(C)=O)c1ccccc1C(=O)Oc1cc(C)nn1-c1ccc(OC)cc1 (centres undefined)	29.4
CC(=O)Oc1ccccc1C(=O)O [ASPIRIN]	16.2
CCCCC(OC(C)=O)c1ccccc1C(=O)Oc1cc(C(F)(F)F)nn1-c1ccc(OC)cc1 (centres undefined)	37.7
CCCCC(OC(C)=O)c1ccccc1C(=O)Oc1cc(C(F)(F)F)nn1-c1ccccc1 (centres undefined)	29.3

system: PC-12; assay: Antioxidant activity in rat PC12 cells assessed as reduction of NADH-mediated superoxide anion radical formation at 10 uM preincubated for 1 hr followed by NADH addition by NBT assay; assay type: functional; conditions: not given; method in brief: as §1

Compound	Activity [U/L]
CCCCC(OC(C)=O)c1ccccc1C(=O)Oc1cc(C)nn1-c1ccc(F)cc1 (centres undefined)	141.49
CC1=NN(c2ccc(F)cc2)C(=O)C1	117.579
CCCCC1OC(=O)c2ccccc21 (racemic) [RAC-3-N-BUTYLPHTHALIDE]	36.7429
CCCCC(OC(C)=O)c1ccccc1C(=O)O (centres undefined)	56.1954
CC1=NN(c2ccccc2)C(=O)C1 [EDARAVONE]	97.6942
CC(=O)Oc1ccccc1C(=O)O [ASPIRIN]	79.3793
Clc1ccccc1CN1CCc2sccc2C1 [TICLOPIDINE]	26.9592

system: PC-12; assay: Neuroprotective activity against H2O2-induce cell damage in rat PC12 cells assessed as cell viability at 10 uM preincubated for 1 hr followed by H2O2 induction measured after 3 hrs by MTT assay; assay type: functional, cell-based; conditions: not given

Compound	Activity
CC1=NN(c2ccc(F)cc2)C(=O)C1	Active
CCCCC(OC(C)=O)c1ccccc1C(=O)O (centres undefined)	Active

system: PC-12; assay: Antioxidant activity in rat PC12 cells assessed as reduction of H2O2/Fe2+-mediated hydroxyl radical formation at 10 uM preincubated for 1 hr followed by H2O2/Fe2+ addition by Griess assay; assay type: functional; conditions: not given; method in brief: as §3

Compound	Activity [U/ml]
CCCCC(OC(C)=O)c1ccccc1C(=O)Oc1cc(C)nn1-c1ccc(F)cc1 (centres undefined)	65.51
CC1=NN(c2ccc(F)cc2)C(=O)C1	31.7447
CCCCC1OC(=O)c2ccccc21 (racemic) [RAC-3-N-BUTYLPHTHALIDE]	16.2026
CCCCC(OC(C)=O)c1ccccc1C(=O)O (centres undefined)	17.6015
CC1=NN(c2ccccc2)C(=O)C1 [EDARAVONE]	25.2753
CC(=O)Oc1ccccc1C(=O)O [ASPIRIN]	30.6956
Clc1ccccc1CN1CCc2sccc2C1 [TICLOPIDINE]	15.0616

system: not listed separately; assay: Neuroprotective activity against H2O2-induce cell damage in rat PC12 cells assessed as cell viability at 10 uM preincubated for 1 hr followed by H2O2 induction measured after 3 hrs by MTT assay in presence of edaravone (reference value: 50.85%); assay type: functional; conditions: PC-12, read-out: Activity

Compound	viability at 10 µM [%]
CCCCC1OC(=O)c2ccccc21 (racemic) [RAC-3-N-BUTYLPHTHALIDE]	76.6

system: not listed separately; assay: Neuroprotective activity against H2O2-induce cell damage in rat PC12 cells assessed as cell viability at 10 uM preincubated for 1 hr followed by H2O2 induction measured after 3 hrs by MTT assay (reference value: 50.85%); assay type: functional; conditions: PC-12, read-out: Activity

Compound	viability at 10 µM [%]
CCCCC(OC(C)=O)c1ccccc1C(=O)Oc1cc(C)nn1-c1ccc(F)cc1 (centres undefined)	93.3
CCCCC(OC(C)=O)c1ccccc1C(=O)Oc1cc(C)nn1-c1ccc([N+](=O)[O-])cc1 (centres undefined)	85.2
CCCCC1OC(=O)c2ccccc21 (racemic) [RAC-3-N-BUTYLPHTHALIDE]	71
CCCCC(OC(C)=O)c1ccccc1C(=O)Oc1cc(C(F)(F)F)nn1-c1ccc([N+](=O)[O-])cc1 (centres undefined)	87.3
CC1=NN(c2ccccc2)C(=O)C1 [EDARAVONE]	76.9
CCCCC(OC(C)=O)c1ccccc1C(=O)Oc1cc(C)nn1-c1ccc(C)cc1 (centres undefined)	86
CCCCC(OC(C)=O)c1ccccc1C(=O)Oc1cc(C(F)(F)F)nn1-c1ccc(Cl)cc1 (centres undefined)	83
CC(=O)Oc1ccccc1C(=O)O [ASPIRIN]	77.4
Clc1ccccc1CN1CCc2sccc2C1 [TICLOPIDINE]	67.2

system: not listed separately; assay: Neuroprotective activity against H2O2-induce cell damage in rat PC12 cells assessed as cell viability at 1 uM preincubated for 1 hr followed by H2O2 induction measured after 3 hrs by MTT assay (reference value: 50.85%); assay type: functional; conditions: PC-12, read-out: Activity

Compound	viability at 1 µM [%]
CCCCC(OC(C)=O)c1ccccc1C(=O)Oc1cc(C)nn1-c1ccc(F)cc1 (centres undefined)	88.1
